From PubChem
UCH37 inh: inhibitors of human UCH37 deubiquitinase, primary screen, biochemical, Ub-AMC cleavage, fluorescence; purified proteasome/UCH37; Ubiquitin carboxyl-terminal hydrolase isozyme L5 (Homo sapiens), Q9Y5K5; inhibition, % (no concentration beside the values); AID 588478, 2011; hit rate 0.33% among 330,000;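 active = mean inhibition over replicate wells above about 20%, limit read from the data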;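 also: 0% = compound-free wells with enzyme and 100% = wells lacking proteasome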
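Schedule: 30 min plus 25 min, room temperature / Material: human UCH37 within purified proteasomes / Technique: AMC fluorescence intensity at 355/460 nm / Buffer or medium: pH 7.4 Tris-HCl (50 mM) with ovalbumin, ATP-MgCl2, DTT / Controls: wells without proteasome as full block, compound-free enzyme plus substrate as uninhibited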
CR mimetic SO: reduction of superoxide in aged yeast, primary screen, HTS | S. cerevisiae aged cells, superoxide DHE fluorescence; active compounds read low | superoxide response (% of plate mean), % at 10 µM | hit rate 0.18% among 330,000;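 active = superoxide response under a set limit, about three screen SD below normal, cut at about 65% in these data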;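 also: yeast aged for seven days with compound at 30 °C before DHE staining; 100% = average MFI of all compound-treated wells on the plate with controls excluded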
PG9 Ab binder: binders of HIV-1 gp120 antibody PG9, primary screen, biochemical, TR-FRET. hit rate 0.43% among 360,000. HIV-1 gp120 / PG9 antibody interaction. AID 624416, 2012. inhibition, % at 6.7 µM. TR-FRET gp120-PG9 antibody binding; in the data active = inhibition above about 8.5%
beta cell repl: inducers of MIN6 beta-cell proliferation, primary screen, ATP luminescence, uHTS. MIN6 cells proliferation, ATPlite luminescence, 48 h; cells starved in 0.2% serum; 100% = growth in 10% serum. proliferation, % at 10 µM. hit rate 0.29% among 330,000;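 active = compounds whose signal lies at least 3.5 SD above the mean of all wells on their plate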;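 also: 0% = DMSO-treated cells in low-serum medium and 100% = 10% serum control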
Rce1 inhib: yeast Rce1p protease inhibitors, primary screen, biochemical, fluorescence, cell-free homogeneous. yeast membranes, quenched prenylated peptide cleavage fluorescence. calls only. hit rate 0.27% among 290,000. AID 2563, 2010;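 active = fall in fluorescence gain of 50% or more versus controls, with final raw signal at or below 3038400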;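 also: plate controls were neutral control wells for no effect and wells lacking membranes for full effect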
Rev-erbA mod: modulators of Rev-erb alpha DNA binding, primary screen, biochemical, FITC-DNA, fluorescence polarization, uHTS. Nuclear receptor subfamily 1 group D member 1 (Homo sapiens), P20393. Rev-erbα–FITC-DNA binding, 90 min. activity, % at 10 µM. hit rate 0.79% among 370,000. AID 1259318, 2017;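 active = activity above about 14%, limit read from the data; passing the limit was not always enough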;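 also: 0% = DMSO wells with 35 nM protein and 100% = DMSO wells with 750 nM protein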
Target sequence (P20393 whole entry, looked up): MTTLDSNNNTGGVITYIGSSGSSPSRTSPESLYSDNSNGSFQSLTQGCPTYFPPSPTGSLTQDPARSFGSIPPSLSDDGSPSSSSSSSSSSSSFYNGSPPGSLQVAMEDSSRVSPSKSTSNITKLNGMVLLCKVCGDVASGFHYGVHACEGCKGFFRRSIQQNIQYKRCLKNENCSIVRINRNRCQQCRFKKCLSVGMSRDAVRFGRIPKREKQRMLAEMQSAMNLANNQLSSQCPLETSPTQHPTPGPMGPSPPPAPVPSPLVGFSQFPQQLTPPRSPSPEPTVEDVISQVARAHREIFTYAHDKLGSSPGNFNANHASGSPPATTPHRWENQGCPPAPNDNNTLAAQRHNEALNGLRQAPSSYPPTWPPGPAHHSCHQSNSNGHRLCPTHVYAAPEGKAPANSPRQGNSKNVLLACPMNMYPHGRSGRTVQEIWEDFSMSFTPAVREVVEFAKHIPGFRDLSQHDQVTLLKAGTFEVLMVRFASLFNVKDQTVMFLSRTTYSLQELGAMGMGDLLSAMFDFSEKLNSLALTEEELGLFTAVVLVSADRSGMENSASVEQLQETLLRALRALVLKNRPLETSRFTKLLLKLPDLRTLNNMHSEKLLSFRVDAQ
PG9 bind confirm: binders of anti-gp120 antibody PG9, confirmation, biochemical, TR-FRET. inhibition, % at 6.7 µM. shares compounds with PG9 Ab binder. hit rate 90% among 1,500. TR-FRET PG9 antibody binding; in the data active = inhibition above about 9%
PGV04 Ab binding: binders of control antibody PGV04, counter-screen for PG9 antibody binder project, biochemical, TR-FRET, distinct HIV envelope site; shares compounds with PG9 Ab binder; TR-FRET PGV04 antibody-gp120 binding; inhibition, % at 6.7 µM; hit rate 95% among 1,500; AID 651604, 2012; in the data active = inhibition above about 9.5%
Rev-erbA confirm: modulators of Rev-erb alpha DNA binding, confirmation, biochemical, FITC-DNA, fluorescence polarization, single point | shares compounds with Rev-erbA mod | 90 min | activation, % at 25 µM | hit rate 61% among 3,000;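 active = activation at or above a set limit, or at least 3 SD above the negative control mean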;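 also: 0% = 35 nM protein with DMSO and 100% = 750 nM protein high control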
RORg counter: modulation of RORgamma DNA binding, dose response, counter-screen for Rev-erb alpha modulator project, biochemical, fluorescence polarization, FITC-DNA; IC50, µM; hit rate 8% among 910; purified RORgamma protein-FITC-DNA binding; shares compounds with Rev-erbA mod;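 active = Compounds whose fitted half-maximal concentration for disrupting protein-DNA binding is below 10 micromolar; the record names Rev-erb in its text, so the target is in doubt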
* hit, by the source's call. Sampled rows, rich in hits. Any-hit rate of the full collection: about 1.9%.

Screening CCc1ccc(NC(=O)CSc2nc3ncc(Br)cc3[nH]2)cc1 returned UCH37 inh 3, CR mimetic SO 91, PG9 Ab binder 11*, beta cell repl 1, Rce1 inhib inactive, Rev-erbA mod 59*, PG9 bind confirm 27*, PGV04 Ab binding 38*, Rev-erbA confirm 52* and RORg counter inactive.
COC(=O)N[C@H](CC(C)=O)c1cccc(C(F)(F)F)c1 was read as UCH37 inh -3, CR mimetic SO 92, PG9 Ab binder 1, beta cell repl -1, Rce1 inhib inactive and Rev-erbA mod -3.
`CN(C)c1ccc(C=NNc2ccc(-n3ccnc3)nn2)cc1` gave UCH37 inh 9.
CC(CC(=O)Nc1ccc(N(C)C)cc1)=NNC(=O)c1ccncc1 was read as UCH37 inh 1.
`O=C(CCN1C(=O)c2cccc3cccc(c23)C1=O)Nc1ccon1` gave CR mimetic SO 88, PG9 Ab binder 12*, beta cell repl 3, Rce1 inhib inactive, Rev-erbA mod 43*, PG9 bind confirm 17*, PGV04 Ab binding 36* and Rev-erbA confirm 30*.
For CON=C(CNC(=O)c1cccc(Cl)c1)c1ccc(Cl)cc1 the results were UCH37 inh -4.
COC(=O)c1ccc(NC(=O)c2ccc3nc(C)sc3c2)cc1 was read as UCH37 inh -5, CR mimetic SO 104, PG9 Ab binder 29*, beta cell repl -4, Rce1 inhib inactive, Rev-erbA mod 39*, PG9 bind confirm 32*, PGV04 Ab binding 49* and Rev-erbA confirm 18*.
For CCOC(=O)c1ccc(NC(=O)c2nc[nH]c2C(=O)N[C@@H](CC(C)C)C(=O)OC(C)(C)C)cc1 the results were UCH37 inh 0, CR mimetic SO 116, PG9 Ab binder -1, beta cell repl -7, Rce1 inhib inactive and Rev-erbA mod 5.
CCN(C(=O)COC(=O)c1cc(-c2ccccc2)nn1-c1ccccc1)C1CCS(=O)(=O)C1 (stereo not given) was read as UCH37 inh 0, CR mimetic SO 108, PG9 Ab binder -1, beta cell repl -4, Rce1 inhib inactive and Rev-erbA mod -6.
For Cc1ccc2occ(C=NNC(=O)c3ccccc3Br)c(=O)c2c1 the results were UCH37 inh -19.
Screening CN1c2ccsc2C(=NNc2ccc(F)cc2)CS1(=O)=O returned UCH37 inh 2.
For O=C(Cn1c(=O)c2cccn2c2ccccc21)NCCc1ccc(Cl)cc1 the results were UCH37 inh -10, CR mimetic SO 111, PG9 Ab binder 36*, beta cell repl -3, Rce1 inhib inactive, Rev-erbA mod 66*, PG9 bind confirm 40*, PGV04 Ab binding 43* and Rev-erbA confirm 27*.
For CSc1nc(-c2ccc(Cl)cc2)nc(N)c1C#N the results were UCH37 inh -8, CR mimetic SO 102, PG9 Ab binder 25*, beta cell repl -4, Rce1 inhib inactive, Rev-erbA mod 29*, PG9 bind confirm 49*, PGV04 Ab binding 67* and Rev-erbA confirm -2.
For N#CC(=NO)c1nc(-c2ccc(F)cc2)cs1 the results were UCH37 inh -4.
`C=CCn1c(SCC(=O)Nc2sccc2C#N)nc2sc(C)c(C)c2c1=O` gave UCH37 inh -2, CR mimetic SO 104, PG9 Ab binder 11*, beta cell repl 0, Rce1 inhib inactive, Rev-erbA mod 97*, PG9 bind confirm 26*, PGV04 Ab binding 44*, Rev-erbA confirm 63* and RORg counter >40.
Screening CCOCCCn1c(=S)[nH]c2cc(C(=O)NCCc3ccccc3)ccc2c1=O returned UCH37 inh 1, CR mimetic SO 100, PG9 Ab binder 18*, beta cell repl 1, Rce1 inhib inactive, Rev-erbA mod 43*, PG9 bind confirm 23*, PGV04 Ab binding 53*, Rev-erbA confirm 31* and RORg counter inactive.
CCOC(=O)c1cccc2c(=O)c(C(=O)c3ccc(Cl)cc3)c(C(=O)OC)[nH]c12 was read as UCH37 inh 0, CR mimetic SO 112, PG9 Ab binder 21*, beta cell repl 2, Rce1 inhib inactive, Rev-erbA mod 50*, PG9 bind confirm 11*, PGV04 Ab binding 19*, Rev-erbA confirm 37* and RORg counter >40.
N#CCSc1nc(-c2ccccc2)c2cc(Cl)ccc2n1 was read as UCH37 inh -45, CR mimetic SO 98, PG9 Ab binder 0, beta cell repl 0, Rce1 inhib inactive, Rev-erbA mod 21* and Rev-erbA confirm 10.
For CC(=O)Nc1sc(C)c(C)c1C(=O)OCC(=O)NCc1ccc(F)cc1 the results were UCH37 inh -6, CR mimetic SO 122, PG9 Ab binder 9.3*, beta cell repl -2, Rev-erbA mod 17*, PG9 bind confirm 13*, PGV04 Ab binding 19* and Rev-erbA confirm 16*.
